Hits are enriched below; roughly 1.8% of the tested compounds scored in any of these assays.
M4 antag = human M4 muscarinic receptor antagonists, primary screen, CHO cells, Fluo-8 calcium fluorescence | AID 624125, 2012 | CHO-hM4 cells, ACh EC80 | inhibition, % at 3 µM | 360,000 tested, 0.73% active;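 active means inhibition above its plate's cutoff, the mean inhibition of sample wells plus 3 SD, cut at about 27% in these data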;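 further: 0% = acetylcholine EC80 with DMSO and 100% = DMSO without agonist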
M4 ag = human M4 muscarinic receptor agonists, primary screen, CHO-K1 cells, Fluo-8 calcium fluorescence; activation, % at 3 µM; CHO-K1 hM4/Gqi5; vehicle 0%, full acetylcholine response 100%; AID 624127, 2012; Muscarinic acetylcholine receptor M4 (Homo sapiens), P08173; 360,000 tested, 0.14% active;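 active means activation above the run mean over all test wells plus 3 SD, cut at about 32% in these data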;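 further: peak over basal fluorescence ratio per well then scaled between controls; 0% = DMSO wells and 100% = acetylcholine at EC100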
M4 PAM = human M4 muscarinic receptor positive allosteric modulators, primary screen, CHO-K1 cells, Fluo-8 calcium fluorescence; Muscarinic acetylcholine receptor M4 (Homo sapiens), P08173; CHO-K1 hM4/Gqi5, ACh EC20; 0% = ACh EC20, 100% = maximal ACh; AID 624126, 2012; 360,000 tested, 0.4% active; activation, % at 3 µM;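 active means activation above its plate's cutoff, the mean activation of sample wells plus 3 SD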
CHRM5 agonist = human M5 muscarinic receptor agonists, primary screen, CHO-K1 cells, Fluo-8 calcium fluorescence | Muscarinic acetylcholine receptor M5 (Homo sapiens), P08912 | CHO-K1 hM5 cells; 0% DMSO wells, 100% maximal acetylcholine response | activation, % at 3 µM | 360,000 tested, 0.19% active | AID 624037, 2012;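 active means activation above the run's mean over test compounds plus 3 SD, cut at about 23% in these data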;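 further: signal is peak over basal fluorescence ratio across the kinetic read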
M5 PAM = human M5 muscarinic receptor positive allosteric modulators, primary screen, CHO-K1 cells, Fluo-8 calcium fluorescence; CHO-K1 hM5, ACh EC20 PAM; 0% = ACh EC20, 100% = ACh EC100; Muscarinic acetylcholine receptor M5 (Homo sapiens), P08912; 360,000 tested, 0.3% active; activation, % at 3 µM;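 active means activation above the run cutoff, the mean activation of all test compounds plus 3 SD, cut at about 18% in these data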
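Measured by: Fluo-8 calcium fluorescence; material: human M5 receptor in CHO-K1 cells; schedule: Post-acetylcholine fluorescence recording 140 s; benchmarks: low control EC20 acetylcholine (0%), high control EC100 acetylcholine (100%); read-out: Max/basal fluorescence ratio as % of EC20–EC100 ACh window; compound: single dose, 3 µM nominal final test concentration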
M5 antag = human M5 muscarinic receptor antagonists, primary screen, CHO cells, Fluo-8 calcium fluorescence; Muscarinic acetylcholine receptor M5 (Homo sapiens), P08912; CHO-hM5 cells, ACh EC80; inhibition, % at 3 µM; 360,000 tested, 0.59% active;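 active means inhibition above a per-plate cutoff, the mean of that plate's test compounds plus 3 SD, cut at about 27% in these data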;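 further: 0% = acetylcholine EC80 with DMSO and 100% = DMSO without agonist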
The depositor's hits bear a star.

SMILES	M4 antag	M4 ag	M4 PAM	CHRM5 agonist	M5 PAM	M5 antag
COc1cc(Cl)ccc1OCc1cc(C(=O)N(C)CC2CCCCO2)no1 (stereo not given)	2	2	0	-2	7	-4
CCCCN1CC(=O)N2[C@H]3c4cc(Cl)ccc4OC[C@@H]3[C@H](c3ccccc3)[C@]2(C)C1=O	2	2	-4	-2	2	6
CCOC(=O)C1CCN(C(=O)c2ccco2)CC1	-5	1	18	0	0	4
O=C(NNC1=NCCCCC1)c1cccc([N+](=O)[O-])c1	-3	1	10	1	19*	-9
COc1ccc(-c2nn(-c3ccccc3)cc2C(=O)O)cc1	-3	1	4	3	0	0
COc1ccc(CN(CCC(c2ccccc2)c2ccco2)C(=O)c2ccco2)cc1 (stereo not given)	7	4	-9	-2	-11	13
CSC1=NSC2=NC(=O)/C(=C\c3coc4ccccc4c3=O)C(=N)N12	27*	25	-17	27*	-13	26
CCOC(=O)c1[nH]c(CN2CCN(c3ccc(OC)cc3)CC2)c(C(=O)OCC)c1C	13	14	-5	18	-1	-7
CC(=O)N1CCN(C(=O)c2cccc(S(=O)(=O)N3c4ccccc4CC3C)c2)CC1 (stereo not given)	4	3	16*	5	0	2
O=C(C1CCCCC1)N1CCN=C1SCc1cccnc1	-5	1	-2	1	-3	0
Cc1ccc2c(c1C)NC(=O)C21N2CCCC2C(C(=O)c2ccc3ccccc3c2)C12C(=O)Nc1ccccc12 (stereo not given)	3	0	11	8	19*	6
COc1ccc(-c2cc(C(N)=O)nc(N3CCCCCC3)n2)cc1	-5	-1	28*	-4	12	-14
CN1CCN(S(=O)(=O)c2ccc(F)cc2)CC1	-2	2	-3	2	-2	-2
Nc1[nH]n2c(=O)cc(-c3ccccc3)nc2c1N=Nc1ccccc1	14	0	-1	-2	0	11
C/C(=N/NC(=O)c1cc(-c2ccccc2)nc2c(Cl)cccc12)c1cccnc1	-4	2	26*	4	25*	-11
CC(=O)Nc1sc(C)c(C)c1C(=O)OCC(=O)N(CC(C)C)C1CCS(=O)(=O)C1 (stereo not given)	-9	2	23*	2	4	3
CCOc1ccc(NC(=O)COC(=O)CC2CC3CCC2C3)cc1 (stereo not given)	2	1	0	-2	0	4
CCC(C)(C(=O)Nc1c(C)cccc1C)N(C)C(=O)c1ccc2ccccc2n1 (stereo not given)	37*	1	15	-3	2	6
COc1cccc(CNC(=O)CCNS(=O)(=O)c2ccc3[nH]c(=O)oc3c2)c1	-4	0	16*	-3	6	-4
CC1CCN(C(=O)Cn2cc(C#N)c3ccccc32)CC1	27*	2	-7	-1	14	4
CC(NCc1ccc(OCC(N)=O)cc1)C12CC3CC(CC(C3)C1)C2 (stereo not given)	29*	1	-15	-1	-3	4
Cc1c(N=NC2=C(O)CC(C)(C)CC2=O)cc2c(c1[N+](=O)[O-])C(C)(C)CC2(C)C	-6	1	-4	4	23*	-24
CCCCN(CCCC)/C(N)=N/c1nc(C)cc(C)n1	1	1	-1	-6	-1	5
CC1=CC(=O)C(C(C)C)=C/C1=N/OS(=O)(=O)c1ccccc1	79*	29	-16	10	-28	51*
Cc1oc(-c2ccccc2)cc1C(=O)Nc1cccc(C(=O)O)c1	-5	1	43*	-4	14	-2
COc1ccc(CN2CCNC(=O)C2CC(=O)N(Cc2nccn2C)C(C)C)c(OC)c1 (stereo not given)	-1	1	31*	-3	6	-5
